# Measurements from different studies.
# Protocols differ between the studies behind these lines.
# ABL1 phosphorylated: Tyrosine-protein kinase ABL1, phosphorylated (ABL1, Homo sapiens, UniProt P00519)
# ABL1: Tyrosine-protein kinase ABL1 (ABL1, Homo sapiens, UniProt P00519)
Compound,target,observed,mode,method,concentration,endpoint,result
Cc1nn(C)cc1-c1nc2c(N3CCN(Cc4ccc(Cl)cc4)CC3)c(Cl)cnc2[nH]1,ABL1 phosphorylated,binding,,competition with immobilised ligand,1 µM,remaining binding,100%
Cn1cncc1[C@](O)(COc1ccc(C#N)cc1-c1ccc(OC(F)(F)F)cc1)c1ccc(C#N)cc1,ABL1 phosphorylated,cell-free assay,,competition with immobilised ligand,1 µM,remaining binding,100%
Cn1cc(-c2cccc(N3CCc4c(sc5c4CC(C)(C)C5)C3=O)c2CO)cc(Nc2ccncn2)c1=O,ABL1,enzyme activity,inhibitor,,1 µM,inhibition,-1%
N#CC1(c2ccccn2)CCN(Cc2cc(C(=O)O)c(=O)n3ccccc23)CC1,"Tyrosine-protein kinase ABL1, phosphorylated (ABL1, Homo sapiens, UniProt P00519, F317L)",cell-free assay,,competition with immobilised ligand,1 µM,remaining binding,84%
Cc1ncc(C)n2nc(/C=C/c3nc(N4CCCC4)cc(N4CCOCC4)n3)nc12,ABL1,enzyme activity,inhibitor,,10 µM,inhibition,14%
C#Cc1n[nH]c2c(-c3cn([C@@H](C)c4ccccn4)c(=O)[nH]c3=O)cc(F)cc12,ABL1,enzyme activity,inhibitor,,0.1 µM,inhibition,-3.6%
O=c1[nH]c2ccccc2n1C1CCN(Cc2ccc(-c3[nH]c4cc5ncnc5cc4nc3-c3ccccc3)cc2)CC1,ABL1,cell-free assay,,,0.5 µM,remaining signal,98.2%
Nc1ncc(-c2nc(N3CCOCC3)nc(N3CCOCC3)n2)c(C(F)F)n1,"Tyrosine-protein kinase ABL1, non-phosphorylated (ABL1, Homo sapiens, UniProt P00519, F317I)",binding,,competition with immobilised ligand,10 µM,remaining binding,84%
Cn1cc(-c2cc(F)cc(N3CCn4c(cc5c4CCCC5)C3=O)c2CO)cc(Nc2ccc(N3CCN(C4COC4)CC3)cn2)c1=O,"Tyrosine-protein kinase ABL1 (ABL1, Homo sapiens, UniProt P00519, Y253F)",enzyme activity,inhibitor,,0.1 µM,inhibition,3%
